Counter-ions that a name gives are not always drawn. *1 amine or outer side, *2 acyl side, *3 side chain or, on linkers, in order; H or OH if unused. Where a SMILES comes first, the peptide text is derived from it. Bridges are numbered along the chain shown (N, C = ends). Roman numbers before positions name the chains, in order. [ ]: non-standard residue; d: D form. Piperazine(1,4-diyl) = C1CN([*:2])CCN1[*:1]; Phe(4-F) = N[C@@H](Cc1ccc(F)cc1)C(=O)O; Dmt = Cc1cc(O)cc(C)c1C[C@H](N)C(=O)O; oXylylene = c1ccc(C[*:2])c(C[*:1])c1
How the values were obtained:
[1] = test system: formalin-induced pain; test: Formalin test; format: in vivo, mouse; settings: s.c. hind paw 100 nmol/20 μL, 15 min before formalin
Procedure, shortened: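 Test compound (100 nmol/20 μL) was injected s.c. into the left dorsal hind paw 15 min before formalin (1% in saline, 20 μL/paw) in the same paw. Vehicle was DMSO/saline 1:5 v/v, […] s.c. Total licking/biting time was scored in the early and late phases. Analysis was two-way ANOVA with Tukey's test.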

[2] = biological target: human KOR expressed in CHO cells (Homo sapiens, UniProt P41145); test: 35S-GTPγS coupling assay at KOR; format: biochemical
Procedure, shortened: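 Test compounds stimulated 35S-GTPγS coupling at human MOR, DOR or KOR expressed in CHO cells. Reference agonists were included to validate the assay: DAMGO for MOR, SNC80 for DOR and U50,488 for KOR. EC50 and EMAX were calculated separately for each independent experiment and reported as mean ± SEM of N ≥ 3 experiments.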

[3] = test system: response to thermal nociceptive stimuli; test: Hot plate test after i.c.v. administration; format: in vivo, mouse; settings: i.c.v. 0.6 nmol/10 μL, 90 to 120 min after administration
Procedure, shortened: (§1)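 Mice received test compound i.c.v. at 0.6 nmol/10 μL. Vehicle was DMSO/saline 1:5 v/v, 10 μL/mouse. Hot plate and tail flick responses to thermal stimuli were recorded as a time course starting 15 min after dosing and expressed as % MPE. Groups were N = 12 or 7. Analysis was two-way ANOVA with Tukey's test versus vehicle.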

[4] = test system: response to thermal nociceptive stimuli; test: Tail flick test after i.c.v. administration; format: in vivo, mouse; settings: i.c.v. 0.6 nmol/10 μL, 90 to 120 min after administration
Procedure, shortened: as §1

[5] = test system: dependence and withdrawal; test: Naloxone-precipitated withdrawal; format: in vivo, CD-1 mice; settings: 3.2 mg/kg s.c. repeated dosing, naloxone 30 mg/kg i.p. on day 4

Chain of human KOR expressed in CHO cells (P41145 whole entry): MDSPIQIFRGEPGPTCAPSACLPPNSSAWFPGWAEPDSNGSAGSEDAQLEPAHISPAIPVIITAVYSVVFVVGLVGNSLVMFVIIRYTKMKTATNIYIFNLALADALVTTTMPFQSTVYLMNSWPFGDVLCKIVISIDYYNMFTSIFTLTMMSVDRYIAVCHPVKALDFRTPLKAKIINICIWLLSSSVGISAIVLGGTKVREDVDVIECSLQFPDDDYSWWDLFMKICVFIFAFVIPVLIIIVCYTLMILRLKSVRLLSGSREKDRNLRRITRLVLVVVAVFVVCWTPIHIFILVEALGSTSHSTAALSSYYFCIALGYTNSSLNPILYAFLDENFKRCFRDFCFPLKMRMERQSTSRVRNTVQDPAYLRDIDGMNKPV

Cc1cc(O)cc(C)c1C[C@H](N)C(=O)N[C@@H]1CSCc2ccccc2CSC[C@@H](NC(=O)[C@@H](N)Cc2c(C)cc(O)cc2C)C(=O)NCC(=O)N[C@@H](Cc2ccc(F)cc2)C(=O)N2CCN(CC2)C(=O)[C@H](Cc2ccc(F)cc2)NC(=O)CNC1=O [MJ4, 2 TFA c(Dmt-D-Cys-Gly-P-F-Phe)2-piperazine o-Xylene] (I: H-[Dmt][dC]G[Phe(4-F)] / II: H-[Dmt][dC]G[Phe(4-F)]; linker I:2-II:2 via oXylylene; linker I:C-II:C via Piperazine(1,4-diyl))
licking/biting behavior induced by formalin, early phase [1]: did not change the effects induced by formalin | licking/biting behavior induced by formalin, late phase [1]: did not change the effects induced by formalin | KOR agonist activity, in words [2]: more potent agonist activity

biphalin
antinociceptive effect (% MPE), hot plate [3]: antinociceptive effects steadily decrease | antinociceptive effect (% MPE), tail flick [4]: antinociceptive effects steadily decrease

CN1CC[C@]23c4c5ccc(O)c4O[C@H]2[C@@H](O)C=C[C@H]3[C@H]1C5 [morphine]
urine/feces output in naloxone-precipitated withdrawal [5]: comparable urine/feces output
